Bioassay records as filed in PubChem BioAssay.
This is one part of a sample in which hits are shown more often than they occur.
Lung fibro prol: blocks proliferation of human lung fibroblasts; viability, % at 10 µM; 85,000 compounds, 1.1% hits; LL 47 human lung fibroblast viability, ATP luminescence; stronger effect = lower value;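 active means viability at or below 50% in the single dose screen; inactive means viability above 50%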;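 further: compound exposure lasted 72 h before the ATP readout; 100% = median luminescence of untreated cell-only wells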
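Test system: LL 47 human lung fibroblasts; Quantity: 1,150 cells/well; Buffer or medium: IMEM plus 15% FBS; Dosing: tenfold compound dosing solution, DMSO at 0.1%; Timing: overnight cell rest, 72 h compound treatment at 37 °C; Detection: ATP-based CellTiter-Glo luminescent readout; Read-out basis: viability percentage against median untreated-cell control; Controls: cell-only wells, no compound.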
HCT116 bCat-KO: beta-catenin-lacking colon tumor cell growth suppression. viability, % at 10 µM. 140,000 compounds, 1.5% hits. HCT116 beta-catenin knockout viability, CellTiter-Glo, 60 h; stronger effect = lower value. AID 818;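 active means viability at or under a set limit, the compound median less 4 SD, cut at about 6% in these data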;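 further: 0% = Hyamine 1622 control at 20 µM and 100% = untreated cell control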
H69AR growth 86K: growth inhibitors of human H69AR lung tumor cells; H69AR lung tumor viability, ATP luminescence, 72 h; stronger effect = lower value; viability, % at 10 µM; 85,000 compounds, 6% hits; AID 598;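 active means viability at or below 40%; inactive means viability above 40%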;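 further: multidrug resistant small cell line overexpressing MRP-1 efflux transporter; 100% = mean luminescence of untreated control wells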
HUVEC prolif 384: human endothelial cell proliferation inhibition; AID 648; HUVEC proliferation, CellTiter-Glo luminescence, 72 h; stronger effect = lower value; viability, % at 10 µM (by protocol); 86,000 compounds, 1.1% hits;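 active means viability at or below 30%; inactive means viability above 30%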;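 further: 100% = median luminescence of DMSO-only cell control wells on each plate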
HCT116 PTEN-null: PTEN-deleted cell growth suppression; HCT116 PTEN-null viability, CellTiter-Glo, 60 h; stronger effect = lower value; viability, % at 10 µM; 140,000 compounds, 1.2% hits;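 active means viability at or below a set limit, 4 SD under the median of all tested compounds, cut at about 3.7% in these data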;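 further: PTEN knockout HCT116 line with beta catenin targeted HCT116 as companion control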
* marks the source's active call; other numbers are inactive results.

How did CCOC(=O)c1cc2sc(C)cc2n1CC(=O)NCCc1ccccc1 do in these assays?
Lung fibro prol: 101; HCT116 bCat-KO: 84; H69AR growth 86K: 27*; HUVEC prolif 384: 82; HCT116 PTEN-null: 96

What do the screens show for `CC1CCCCN1Cc1c(O)ccc2c(=O)c(-c3nc4ccccc4s3)c(N)oc12` (stereo not drawn)?
HCT116 bCat-KO: 28; HCT116 PTEN-null: 33

Results for Cc1cc(C)nc(Sc2nc(Cl)nc(N(c3ccccc3)c3ccccc3)n2)n1 ?
HCT116 bCat-KO: 94; HCT116 PTEN-null: 99

What do the screens show for `Cc1onc(-c2ccccc2)c1C(=O)N1CCN(C/C=C/c2ccccc2)CC1`?
Lung fibro prol: 87; HCT116 bCat-KO: 65; H69AR growth 86K: 69; HUVEC prolif 384: 95; HCT116 PTEN-null: 73

How did CC(C)c1onc(C(=O)N2CCN(Cc3ccccc3)CC2)c1[N+](=O)[O-] do in these assays?
HCT116 bCat-KO: 86; HCT116 PTEN-null: 88

What do the screens show for `O=C1CN(C(=O)c2ccccn2)c2ccccc2N1`?
Lung fibro prol: 92; HCT116 bCat-KO: 102; H69AR growth 86K: 92; HUVEC prolif 384: 103; HCT116 PTEN-null: 99

Results for O=C1CN(C(=O)c2cc3ccccc3o2)c2ccccc2N1 ?
HCT116 bCat-KO: 96; HCT116 PTEN-null: 90

Results for O=C(c1cc2c(=O)oc3ccccc3c2s1)N1CCN(c2ccccn2)CC1 ?
Lung fibro prol: 100; H69AR growth 86K: 89; HUVEC prolif 384: 43

Results for CCOc1ccccc1NC(=O)c1cc(C(=O)c2cc(OC)ccc2O)coc1=N ?
HCT116 bCat-KO: 72; HCT116 PTEN-null: 84

What do the screens show for `CCOc1ccccc1NC(=O)c1nc[nH]c1C(=O)Nc1ccccc1OCC`?
Lung fibro prol: 81; HCT116 bCat-KO: 85; H69AR growth 86K: 56; HUVEC prolif 384: 75; HCT116 PTEN-null: 81

Results for COc1ccc(-c2cc(C(=O)Nc3cc(C)nn3-c3ccccc3)no2)cc1 ?
Lung fibro prol: 88; HCT116 bCat-KO: 90; H69AR growth 86K: 64; HUVEC prolif 384: 81; HCT116 PTEN-null: 74

What do the screens show for `CCOC(=O)N1CCN(C(=O)c2ccc3c(=O)n(CCc4ccccc4)c(=S)[nH]c3c2)CC1`?
Lung fibro prol: 76; HCT116 bCat-KO: 20; H69AR growth 86K: 10*; HUVEC prolif 384: 44; HCT116 PTEN-null: 26

What do the screens show for `CC(=O)Nc1ccc(S(=O)(=O)N2CCN(c3cccc(C)c3C)CC2)cc1`?
Lung fibro prol: 93; HCT116 bCat-KO: 27; H69AR growth 86K: 37*; HUVEC prolif 384: 59; HCT116 PTEN-null: 35

How did Cc1noc(C)c1COc1cccc(C(=O)OCC(=O)N2CC(=O)Nc3ccccc32)c1 do in these assays?
Lung fibro prol: 59; HCT116 bCat-KO: 19; H69AR growth 86K: 22*; HUVEC prolif 384: 60; HCT116 PTEN-null: 19

Results for CCOc1ccc(CCNC(=O)C2CCN(c3nnc(-n4cccc4)s3)CC2)cc1OCC ?
Lung fibro prol: 105; HCT116 bCat-KO: 109; H69AR growth 86K: 40*; HUVEC prolif 384: 98; HCT116 PTEN-null: 91

Results for Cc1cc(N/N=C/c2ccc(O)cc2O)nc(-c2ccccc2O)n1 ?
HCT116 bCat-KO: 5.9*; HCT116 PTEN-null: 2.7*

What do the screens show for `CSc1nsc(/C=C/Nc2cccc(Cl)c2)c1C#N`?
Lung fibro prol: 97; HCT116 bCat-KO: 66; H69AR growth 86K: 29*; HUVEC prolif 384: 93; HCT116 PTEN-null: 62

What do the screens show for `CSc1nc(N2CCN(CCO)CC2)c2sc3nc(-c4ccco4)c4c(c3c2n1)CCC4`?
Lung fibro prol: 98; H69AR growth 86K: 0.8*; HUVEC prolif 384: 77

Results for O=C(c1ccc(CNc2c(N3CCCC3)c(=O)c2=O)cc1)N1CCc2ccccc2C1 ?
Lung fibro prol: 90; HCT116 bCat-KO: 87; H69AR growth 86K: 100; HUVEC prolif 384: 101; HCT116 PTEN-null: 104

How did COc1ccc(S(=O)(=O)Nc2ccc(O)c(Sc3ncn[nH]3)c2)cc1 do in these assays?
Lung fibro prol: 92; HCT116 bCat-KO: 97; H69AR growth 86K: 92; HUVEC prolif 384: 86; HCT116 PTEN-null: 89

How did O=c1oc2c(O)c(O)cc3c(=O)oc4c(O)c(O)cc1c4c23 do in these assays?
Lung fibro prol: 99; HCT116 bCat-KO: 60; H69AR growth 86K: 16*; HUVEC prolif 384: 69; HCT116 PTEN-null: 61

Results for CCOC(=O)C1(N(CC)CC)Sc2cc(C)ccc2NC1=O (stereo not drawn) ?
Lung fibro prol: 55; HCT116 bCat-KO: 24; H69AR growth 86K: 15*; HUVEC prolif 384: 74; HCT116 PTEN-null: 26

Results for CCCCCNCc1cccc(Br)c1 ?
HCT116 bCat-KO: 88; HCT116 PTEN-null: 86

How did FC(F)(F)c1ccc(N2CCN(c3ncnc4c3nnn4Cc3ccccc3)CC2)nc1 do in these assays?
Lung fibro prol: 95; HCT116 bCat-KO: 85; H69AR growth 86K: 40*; HUVEC prolif 384: 57; HCT116 PTEN-null: 96
